Measurements published in paper PMC4308698 (Scientific Reports, 2015).
Entries after “also recorded” stand apart in the source; their conditions may differ.

Assays:
[1] = tested on: antennae of female and male adults of A. lineolatus; conditions: exceptions at 10% level; cited from earlier work
AlinCSP4 [2] = biological target: T1, AlinCSP4 (Adelphocoris lineolatus, UniProt K9J9S0); test: Fluorescence competitive binding assay with 1-NPN as probe, recombinant AlinCSP4; conditions: for binding to AlinCSP4 (in words): competitive binding with 1-NPN
T1 sequence (K9J9S0 20-127): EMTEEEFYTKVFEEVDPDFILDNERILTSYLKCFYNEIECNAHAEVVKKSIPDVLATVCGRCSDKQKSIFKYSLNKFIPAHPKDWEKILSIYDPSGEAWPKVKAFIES
In short: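 Refolded, His-tag-cleaved recombinant protein at 2 μM and 1-NPN at 2 μM in Tris-HCl pH 7.4 were titrated with 1 mM competitor stock to 2–30 μM final, at 25°C. Excitation was 337 nm, with emission read at 390–460 nm. IC50 is the competitor level that halves 1-NPN fluorescence, and Ki = IC50/(1+[1-NPN]/K1-NPN). IC50 <20 μM was taken as good binding; Ki was not calculated when IC50 >30 μM.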

[3] = tested on: antennae of female and male adults of A. lineolatus; test: Electroantennogram; design: species or system Adelphocoris lineolatus; conditions: 0.01%, 0.1%, 1%, 10% v/v, normalized to 10% 3-hexanone
In short: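 Antennae were excised from newly emerged lab-reared adults (green beans and 10% honey, 14L:10D, 29±1°C) and mounted between two electrodes with electrode gel. A 10 μL aliquot per dose was delivered in an air stream of 10 ml/sec, and signals were recorded for 5 s from 1 s before the stimulus. Paraffin oil served as control. Six antennae per sex were tested per compound, given as normalized mean ± SE and compared by one-way ANOVA (α=0.05).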

AlinCSP5 = biological target: T2, AlinCSP5 (Adelphocoris lineolatus, UniProt K9J9X7); test: Binding of fluorescent probe 1-NPN to recombinant AlinCSP5
T2 sequence (K9J9X7 22-127): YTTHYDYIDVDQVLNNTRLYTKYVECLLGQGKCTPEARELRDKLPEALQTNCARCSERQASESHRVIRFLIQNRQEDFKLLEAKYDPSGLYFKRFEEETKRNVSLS
In short: (§1)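 Recombinant mature protein (E. coli BL21(DE3), pET30a(+)) was refolded from inclusion bodies, purified by two rounds of Ni affinity, and had the His-tag removed with enterokinase. 2 μM protein in 50 mM Tris-HCl pH 7.4 was titrated with 1 mM 1-NPN in methanol (stock) to 1–16 μM final, at 25°C. Excitation was 337 nm; emission peak was read at 390–460 nm. Analysis assumed 1:1 stoichiometry with fully active protein, using a Scatchard plot.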

AlinCSP6 = biological target: T3, AlinCSP6 (Adelphocoris lineolatus, UniProt K9J9R7); test: Binding of fluorescent probe 1-NPN to recombinant AlinCSP6
T3 sequence (K9J9R7 20-132): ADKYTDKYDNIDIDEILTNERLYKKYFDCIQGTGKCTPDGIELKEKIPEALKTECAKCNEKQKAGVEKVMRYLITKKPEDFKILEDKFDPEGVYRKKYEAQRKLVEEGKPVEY
In short: as §1

AlinCSP4 [4] = biological target: T1, AlinCSP4; test: Binding of fluorescent probe 1-NPN to recombinant AlinCSP4
In short: as §1

[5] = tested on: female adults of A. lineolatus; conditions: plant volatile emitted by Bt cotton plants; cited from earlier work
AlinCSP1 = conditions: cited from earlier work

Compound | IC50 (AlinCSP4 [2]) | further results
C=CC(C)(O)CCC=C(C)CCC=C(C)C (mixture of isomers) [Nerolidol] | 2 ± 0.17 µM | EAG response of terpenoids (in words) [1]: good EAG responses
Cc1ccc(C=O)cc1C [3,4-Dimethyl-benzaldehyde] | 10.6 ± 0.75 µM | –
CC(=O)CCC=C(C)C [6-Methyl-5-hepten-2-one] | 20.2 ± 2.62 µM | –
CC(=O)c1ccccc1 [Acetophenone] | 27.5 ± 1.73 µM | –
O=Cc1ccccc1 [Benzaldehyde] | 14.3 ± 1.86 µM | –
CCCCOC(=O)CCC [Butyl butyrate] | 21.1 ± 0.51 µM | –
CCCC(=O)OCC [Ethyl butyrate] | 9.81 ± 1.55 µM | –
CCCCCCC=O [Heptanal] | 11.4 ± 0.47 µM | –
CCCCCC=O [Hexanal] | 10.5 ± 2.11 µM | –
CCCCCCOC(=O)CCC [Hexyl butyrate] | 9.22 ± 1.77 µM | EAG response (in words) [3]: more sensitive EAG responses
CCCCCCOC(=O)CCCCC [Hexyl hexanoate] | 2.36 ± 0.21 µM | –
c1ccc2[nH]ccc2c1 [Indole] | 23.3 ± 1.6 µM | –
CCCCCCO [Ligand 1-Hexanol, 1-Hexanol] | 12.5 ± 0.88 µM | –
c1ccc(Nc2cccc3ccccc23)cc1 [Ligand 1-NPN, N-phenyl-1-naphthylamine] | – | Kd (AlinCSP5): 4.2 ± 0.5 µM; Kd (AlinCSP6): 8.3 ± 1.8 µM; Kd (AlinCSP4 [4]): 2.8 ± 0.4 µM
CCCCCC(C)=O [Ligand 2-Heptanone, 2-Heptanone] | 27.3 ± 0.6 µM | –
CCCCC(C)O (stereo not drawn) [Ligand 2-Hexanol, 2-Hexanol] | 9.63 ± 0.3 µM | –
CCCCC(C)=O [Ligand 2-Hexanone, 2-Hexanone] | 25.7 ± 0.53 µM | –
CCCCCCC(C)=O [Ligand 2-Octanone, 2-Octanone] | 25.2 ± 2.39 µM | –

Compound | IC50 (AlinCSP4 [2]) | further results
CCCC(=O)CC [Ligand 3-Hexanone, 3-Hexanone] | 24.2 ± 0.84 µM | attraction of female adults (in words) [5]: strongly attract
C=C(C)[C@H]1CC=C(C)CC1 [Limonene] | – | EAG response of terpenoids (in words) [1]: good EAG responses; binding to AlinCSP4 (in words) (AlinCSP4 [2]): no binding
COC(=O)c1ccccc1O [Methyl salicylate] | 12.7 ± 2.01 µM | –
C=CC(=C)CCC=C(C)C [Myrcene] | 20.1 ± 0.81 µM | –
CCCCCCCCC=O [Nonanal] | 13 ± 1.43 µM | –
CCCCCCCCCOC(C)=O [Nonyl acetate] | 5.83 ± 0.44 µM | –
CCCCCCCC=O [Octanal] | 10.9 ± 0.86 µM | –
CCCCCCCCCCC [Undecane] | 7.13 ± 1.29 µM | –
CC/C=C\CCO [cis-3-Hexen-1-ol] | 21.7 ± 0.88 µM | –
CC/C=C\CCOC(C)=O [cis-3-hexenyl acetate] | > 30 µM | binding affinity to AlinCSP1 (in words) (AlinCSP1): very good binding affinity; binding to AlinCSP4 (in words) (AlinCSP4 [2]): no binding; also recorded: no or very weak binding
CCC/C=C/C=O [trans-2-Hexenal] | 16.3 ± 0.51 µM | –
CCC/C=C/COC(=O)CCC [trans-2-hexenyl butyrate] | 11 ± 2.09 µM | EAG response (in words) [3]: more sensitive EAG responses
C=C/C(C)=C/CC=C(C)C [trans-β-Ocimene, trans -β-Ocimene] | – | binding to AlinCSP4 (in words) (AlinCSP4 [2]): no binding
CC1=CC[C@H](C(C)C)C=C1 [α-Phellandrene] | > 30 µM | EAG response of terpenoids (in words) [1]: good EAG responses; binding to AlinCSP4 (in words) (AlinCSP4 [2]): no binding
C=C1CC/C=C(\C)CC[C@@H]2[C@@H]1CC2(C)C [β-Caryophyllene] | 2.26 ± 0.26 µM | –
CC(=O)/C=C/C1=C(C)CCCC1(C)C [β-Ionone] | 10.1 ± 1.24 µM | –
C=C1CCC2CC1C2(C)C (stereo not drawn) [β-Pinene] | > 30 µM | binding to AlinCSP4 (in words) (AlinCSP4 [2]): no binding
(+)-α-Pinene | – | binding to AlinCSP4 (in words) (AlinCSP4 [2]): no binding
